Source: ChEMBL document CHEMBL4024715, “An in vitro and in vivo evaluation of new potential trans-sialidase inhibitors of Trypanosoma cruzi predicted by a computational drug repositioning method” (Eur J Med Chem, 2017)
Values after ≈ are worked out from the molar mass of the structure shown. Active and inactive are the calls of the source. The calls are words filed in the database; no cut-off is given here.

Experiments:
[1] = system: Trypanosoma cruzi; assay: Trypanocidal activity against bloodstream form of Trypanosoma cruzi NINOA infected in NIH mouse assessed as reduction in parasitemia at 100 mg/kg, po measured at 2 to 4 hrs post dose by microscopic method; format: functional, organism-based
Summary of the method: (§1)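 Groups of five female NIH mice (20-25 g) infected intraperitoneally with 2×10^5 bloodstream trypomastigotes. At peak parasitemia (days 19-24), compounds suspended in 4% gum arabic were given orally, 100 mg/kg total dose. Vehicle-only controls. Tail blood examined microscopically at 2, 4 and 6 h after dosing. Parasitemia reduction scored against trypomastigote counts at each interval.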

[2] = system: Trypanosoma cruzi; assay: Trypanocidal activity against bloodstream form of Trypanosoma cruzi NINOA infected in NIH mouse assessed as reduction in parasitemia at 100 mg/kg, po measured at 6 hrs post dose by microscopic method; format: functional, organism-based; summary of the method: as §1
[3] = molecular target: T1, Trans-sialidase (Trypanosoma cruzi) (UniProt Q26964); assay: Inhibition of Trypanosoma cruzi trans-sialidase at 1 mM using N-acetyllactosamine as substrate in presence of 3'-sialyllactose measured after 15 mins by HPAEC-PAD relative to control
T1 sequence (whole entry): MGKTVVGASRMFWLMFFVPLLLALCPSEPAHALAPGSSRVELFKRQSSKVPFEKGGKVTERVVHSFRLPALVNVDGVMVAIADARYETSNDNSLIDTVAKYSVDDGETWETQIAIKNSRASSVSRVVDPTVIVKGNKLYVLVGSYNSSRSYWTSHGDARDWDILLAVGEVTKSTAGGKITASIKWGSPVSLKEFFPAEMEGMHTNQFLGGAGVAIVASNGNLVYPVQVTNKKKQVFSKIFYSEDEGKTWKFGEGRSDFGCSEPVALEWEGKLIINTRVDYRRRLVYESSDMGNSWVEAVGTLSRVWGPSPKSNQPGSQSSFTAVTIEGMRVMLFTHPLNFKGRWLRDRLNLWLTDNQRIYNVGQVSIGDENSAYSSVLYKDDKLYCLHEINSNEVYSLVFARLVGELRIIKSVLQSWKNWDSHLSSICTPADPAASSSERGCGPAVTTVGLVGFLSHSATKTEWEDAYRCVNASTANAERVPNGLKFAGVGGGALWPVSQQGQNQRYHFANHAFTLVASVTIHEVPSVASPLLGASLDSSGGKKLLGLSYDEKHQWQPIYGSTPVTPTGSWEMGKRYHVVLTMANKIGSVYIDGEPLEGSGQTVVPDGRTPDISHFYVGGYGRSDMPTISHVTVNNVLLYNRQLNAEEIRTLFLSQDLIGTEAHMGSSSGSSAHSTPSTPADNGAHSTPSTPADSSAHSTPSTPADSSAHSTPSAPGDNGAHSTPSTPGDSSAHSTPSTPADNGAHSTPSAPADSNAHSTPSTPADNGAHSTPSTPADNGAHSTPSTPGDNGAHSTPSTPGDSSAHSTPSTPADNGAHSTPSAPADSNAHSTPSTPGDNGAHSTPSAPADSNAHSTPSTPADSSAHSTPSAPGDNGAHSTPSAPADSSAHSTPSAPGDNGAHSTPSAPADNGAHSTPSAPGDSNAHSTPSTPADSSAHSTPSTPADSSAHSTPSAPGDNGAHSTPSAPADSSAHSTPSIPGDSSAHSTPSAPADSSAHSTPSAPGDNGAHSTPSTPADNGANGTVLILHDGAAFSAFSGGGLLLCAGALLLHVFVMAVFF
Summary of the method: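 Purified T. cruzi Ts (300 ng) incubated 15 min at room temperature in 20 mM Tris-HCl pH 7, 30 mM NaCl with 1 mM 3'-sialyllactose donor, 1 mM N-acetyllactosamine acceptor and 1 mM inhibitor. Water-insoluble compounds added from 10 mM DMSO stock; DMSO-only control. Samples diluted 12-fold and analysed by HPAEC-PAD. Inhibition from 3'-sialyl-N-acetyllactosamine relative to total sialylated products, with vs without compound.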

[4] = system: Trypanosoma cruzi; assay: Trypanocidal activity against bloodstream form of Trypanosoma cruzi INC-5 infected in NIH mouse assessed as reduction in parasitemia at 100 mg/kg, po measured up to 6 hrs post dose by microscopic method; format: functional, organism-based; summary of the method: as §1
[5] = system: Trypanosoma cruzi; assay: Trypanocidal activity against trypomastigote stage of Trypanosoma cruzi NINOA infected in NIH mouse blood assessed as parasite lysis at 50 ug/ml after 24 hrs by optical microscopic method relative to control; format: functional
Summary of the method: (§2)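 Blood from infected NIH mice was taken by cardiac puncture at peak infection and adjusted to 1×10^6 trypomastigotes/mL. Compounds came from 10 mg/mL DMSO stocks diluted in water; final DMSO below 1%. Incubation was 24 h at 4 °C. Controls were DMSO/H₂O 1:99, untreated blood and reference drug. Trypomastigotes in 5 µL blood were counted by the Brener method at 40×. Percent lysis was taken versus the negative control, with three runs per strain.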

[6] = system: Trypanosoma cruzi; assay: Trypanocidal activity against bloodstream form of Trypanosoma cruzi NINOA infected in NIH mouse assessed as reduction in parasitemia at 100 mg/kg, po measured up to 6 hrs post dose by microscopic method; format: functional, organism-based; summary of the method: as §1
[7] = system: Trypanosoma cruzi; assay: Trypanocidal activity against trypomastigote stage of Trypanosoma cruzi INC-5 infected in NIH mouse blood after 24 hrs by optical microscopic method; format: functional; details: INC-5, Blood
[8] = system: Trypanosoma cruzi; assay: Trypanocidal activity against trypomastigote stage of Trypanosoma cruzi NINOA infected in NIH mouse blood after 24 hrs by optical microscopic method
[9] = system: Trypanosoma cruzi; assay: Trypanocidal activity against trypomastigote stage of Trypanosoma cruzi INC-5 infected in NIH mouse blood assessed as parasite lysis at 50 ug/ml after 24 hrs by optical microscopic method relative to control; format: functional; summary of the method: as §2
[10] = system: Trypanosoma cruzi; assay: Trypanocidal activity against bloodstream form of Trypanosoma cruzi INC-5 infected in NIH mouse assessed as reduction in parasitemia at 100 mg/kg, po measured at 6 hrs post dose by microscopic method; format: functional, organism-based; summary of the method: as §1
[11] = system: Trypanosoma cruzi; assay: Trypanocidal activity against bloodstream form of Trypanosoma cruzi INC-5 infected in NIH mouse assessed as reduction in parasitemia at 100 mg/kg, po measured at 2 to 4 hrs post dose by microscopic method; format: functional, organism-based; summary of the method: as §1
[12] = Solubility of the compound in water; format: physicochemical; details: buffer
[13] = system: Trypanosoma cruzi; assay: Trypanocidal activity against bloodstream form of Trypanosoma cruzi NINOA infected in NIH mouse assessed as reduction in parasitemia at 100 mg/kg, po measured at 4 hrs post dose by microscopic method relative to control; format: functional; parameters: scale not given: the % may be the effect or the level left; summary of the method: as §1

| Structure (SMILES) | Activity [1] | Activity [2] | inhibition [3] | Activity [4] | Activity [5] | Activity [6] | LC50 [7] | LC50 [8] | Activity [9] | Activity [10] | Activity [11] | solubility [12] | Activity [13] |
| --- | --- | --- | --- | --- | --- | --- | --- | --- | --- | --- | --- | --- | --- |
| NC(=O)c1cc[n+](CC2=C(C(=O)[O-])N3C(=O)[C@@H](NC(=O)[C@@H](c4ccccc4)S(=O)(=O)O)[C@H]3SC2)cc1 | Active | inactive | inactive |  |  |  |  |  |  |  |  |  |  |
| O=C(Cn1ccnc1[N+](=O)[O-])NCc1ccccc1 [BENZNIDAZOLE] |  |  |  | Active | 69% | Active | 40.6 µg/mL (≈ 156 µM) | 46.6 µg/mL (≈ 179 µM) | 56% |  |  |  |  |
| CCN1CCN(C(=O)N[C@@H](C(=O)N[C@@H]2C(=O)N3C(C(=O)[O-])=C(CSc4nnnn4C)CS[C@H]23)c2ccc(O)cc2)C(=O)C1=O.[Na+] [CEFOPERAZONE SODIUM] | Active | inactive | 10.1% |  | 64% |  | 23 µg/mL | 25.8 µg/mL | 71% | inactive | Active |  |  |
| NC(=O)c1cc[n+](CC2=C(C(=O)[O-])N3C(=O)[C@@H](NC(=O)[C@@H](c4ccccc4)S(=O)(=O)[O-])[C@H]3SC2)cc1.[Na+] [CEFSULODIN SODIUM] |  |  |  |  | 87% |  |  | 16.6 µg/mL | 14% |  |  |  |  |
| COc1cc2nc(N3CCN(C(=O)C4COc5ccccc5O4)CC3)nc(N)c2cc1OC.CS(=O)(=O)O (stereo not given) [DOXAZOSIN MESYLATE] |  |  | 5.3% |  | 97% |  | 14.7 µg/mL | 12.9 µg/mL | 89% |  |  | Insoluble |  |
| COC(=O)Nc1nc2cc(C(=O)c3ccc(F)cc3)ccc2[nH]1 [FLUBENDAZOLE] |  |  | inactive |  | 41% |  |  |  | 42% |  |  | Insoluble |  |
| O=C(O)C(O)C(O)C(=O)O.O=C(c1ccc(F)cc1)C1CCN(CCn2c(=O)[nH]c3ccccc3c2=O)CC1 [KETANSERIN TARTRATE] |  |  |  |  | 89% |  | 18.4 µg/mL | 13.6 µg/mL | 73% |  |  |  |  |
| CC1CS(=O)(=O)CCN1/N=C/c1ccc([N+](=O)[O-])o1 (stereo not given) [NIFURTIMOX] |  |  |  |  | 66% |  |  |  | 51% |  |  |  |  |
| O=C(O)c1cc(/N=N/c2ccc(S(=O)(=O)Nc3ccccn3)cc2)ccc1O [SULFASALAZINE] | Active | inactive | 37.6% |  | 92% |  |  | 19.3 µg/mL (≈ 48.4 µM) | 10% |  |  | Insoluble | 60% |
| CC(C)(C)c1ccc(C(O)CCCN2CCC(C(O)(c3ccccc3)c3ccccc3)CC2)cc1 (stereo not given) [TERFENADINE] | Active | inactive | 8.2% |  | 100% |  | 4.5 µg/mL (≈ 9.54 µM) | 16.3 µg/mL (≈ 34.6 µM) | 100% | inactive | Active | Insoluble |  |
